Assays:
[1] = Ratio of unbound drug level in brain to plasma in CD-1 mouse measured at 4 hrs; assay type: ADME; conditions: for Kp uu at 4 h: CD-1, mouse, read-out: K(p,uu,brain)
Summary of the method: (§1)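 Male CD-1 mice given 10 mg/kg po, 3 per cohort; plasma and brain collected at 1 and 4 h. Free brain/plasma ratio from unbound concentrations; coverage ratio = free brain concentration divided by HEK293 Aβ₁₋₄₀ cell IC50.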

Brain [2] = test: Fraction unbound in CD-1 mouse brain at 10 mg/kg, po measured at 4 hrs; assay type: ADME, organism-based; set-up: dose 10 mg/kg, route oral; conditions: in vivo
Summary of the method: (§2)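 Male CD-1 mice, 3 per cohort, dosed 10 mg/kg orally; brains harvested at 1 and 4 h.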

[3] = Ratio of unbound drug level in brain to plasma in CD-1 mouse measured at 1 hr; assay type: ADME; conditions: for Kp uu at 1 h: CD-1, mouse, read-out: K(p,uu,brain); summary of the method: as §1
Brain [4] = test: Fraction unbound in CD-1 mouse brain at 10 mg/kg, po measured at 1 hr; assay type: ADME, organism-based; set-up: dose 10 mg/kg, route oral; conditions: in vivo; summary of the method: as §2
Plasma [5] = test: Unbound plasma concentration in CD-1 mouse at 3 mg/kg, iv and 10 mg/kg, po measured at 4 hrs; assay type: ADME, organism-based; conditions: in vivo
Summary of the method: (§3)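 Male CD-1 mice, 3 per cohort, dosed 3 mg/kg iv and 10 mg/kg po; plasma drawn at 1 and 4 h, brains harvested from oral groups only. Formulations varied by compound: 40% PEG 400/10% EtOH/50% H₂O; 30% captisol in H₂O; iv 50 mM citrate in saline (pH 4); po 1% CMC/0.5% Tween/5 mM citrate in H₂O.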

Plasma [6] = test: Unbound plasma concentration in CD-1 mouse at 3 mg/kg, iv and 10 mg/kg, po measured at 1 hr; assay type: ADME, organism-based; conditions: in vivo; summary of the method: as §3
[7] = Oral bioavailability in CD-1 mouse at 10 mg/kg; assay type: ADME, organism-based; conditions: in vivo
Mus musculus = test: Hepatic clearance in CD-1 mouse at 3 mg/kg, iv; assay type: ADME, organism-based, Liver; set-up: dose 3 mg/kg, route intravenous; conditions: in vivo; summary of the method: as §3
[8] = Clearance in CD-1 mouse liver microsomes at 1 uM after 20 mins by LC-MS/MS analysis in presence of NADPH; assay type: ADME, Microsome
Summary of the method: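 Compound at 1 μM incubated with mouse liver microsomes for 20 min at 37 °C with NADPH.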

[9] = Dissociation constant, pKa of the compound by parallel capillary electrophoresis method; assay type: physicochemical
Summary of the method: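 pKa determined by a 24-point parallel capillary electrophoresis method, quantitation by UV absorbance at 229 nm.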

[10] = Drug uptake in Hartley guinea pig CSF at 60 mg/kg, po measured at 5 hrs; assay type: ADME, organism-based, Cavia porcellus, Cerebrospinal fluid; set-up: dose 60 mg/kg, route oral; conditions: read-out: Drug uptake
Summary of the method: (§4)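 Male Hartley guinea pigs, oral dosing (CMC/Tween/citrate suspension or PEG/EtOH/H₂O solution), six or eight animals per cohort; CSF drug concentration (nM) measured at each time point.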

[11] = Ratio of unbound drug level in brain to plasma in Hartley guinea pig at 60 mg/kg, po measured at 5 hrs; assay type: ADME, organism-based, Cavia porcellus; set-up: dose 60 mg/kg, route oral; conditions: brain and plasma (unbound), read-out: K(p,uu,brain)
Summary of the method: (§5)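 Male Hartley guinea pigs given single oral doses of 30, 60 or 100 mg/kg in 1% CMC/0.5% Tween/5 mM citrate in H₂O, 6–8 animals per cohort. Plasma, brain and CSF sampled at 1–12 h; free brain to free plasma ratio computed.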

[12] = Fraction unbound in Hartley guinea pig brain at 60 mg/kg, po measured at 5 hrs; assay type: ADME, organism-based, Cavia porcellus; set-up: dose 60 mg/kg, route oral; conditions: in vivo
[13] = Unbound plasma concentration in Hartley guinea pig at 60 mg/kg, po measured at 5 hrs; assay type: ADME, organism-based, Cavia porcellus; set-up: dose 60 mg/kg, route oral; conditions: in vivo
Summary of the method: (§6)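 Male Hartley guinea pigs were dosed orally at 30, 60 or 100 mg/kg, with six or eight animals per cohort. The vehicle was either a suspension in 1% CMC/0.5% Tween/5 mM citrate in H₂O or a 40/10/50 PEG/EtOH/H₂O solution, depending on compound. Unbound plasma concentration was sampled at 1–12 h post-dose alongside brain, CSF and CSF Aβ₁₋₄₀.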

[14] = Drug uptake in Hartley guinea pig CSF at 60 mg/kg, po measured at 3 hrs; assay type: ADME, organism-based, Cavia porcellus, Cerebrospinal fluid; set-up: dose 60 mg/kg, route oral; conditions: read-out: Drug uptake; summary of the method: as §4
[15] = Fraction unbound in Hartley guinea pig brain at 60 mg/kg, po measured at 3 hrs; assay type: ADME, organism-based, Cavia porcellus; set-up: dose 60 mg/kg, route oral; conditions: in vivo
[16] = Ratio of unbound drug level in brain to plasma in Hartley guinea pig at 60 mg/kg, po measured at 3 hrs; assay type: ADME, organism-based, Cavia porcellus; set-up: dose 60 mg/kg, route oral; conditions: brain and plasma (unbound), read-out: K(p,uu,brain); summary of the method: as §5
[17] = Unbound plasma concentration in Hartley guinea pig at 60 mg/kg, po measured at 3 hrs; assay type: ADME, organism-based, Cavia porcellus; set-up: dose 60 mg/kg, route oral; conditions: in vivo; summary of the method: as §6

Compound	Kp uu at 4 h [1]	Drug uptake(free) (Brain [2]) [nM]	Kp uu at 1 h [3]	Drug uptake(free) (Brain [4]) [nM]	Cp(f) (Plasma [5]) [nM]	Cp(f) (Plasma [6]) [nM]	bioavailability [7] [%]	CLH (Mus musculus) [mL/min/kg]	CLhep predicted at 1 µM [8] [mL/min/kg]	further results
C[C@H]1OCC[C@H]2Oc3ccc(-c4cccnc4F)cc3[C@@]3(COC(N)=N3)[C@H]12 (racemic)										pKa [9]: 6.4
CN1C(=O)[C@]2(N=C1N)c1cc(-c3cccc(C#N)c3)ccc1O[C@H]1CCOC[C@@H]12										concentration at 5 h [10]: 40 nM; Kp uu at 5 h [11]: 0.085; Drug uptake(free) [12]: 6.7 nM; Cp(f) [13]: 79 nM; concentration at 3 h [14]: 90 nM; Drug uptake(free) [15]: 12 nM; Kp uu at 3 h [16]: 0.046; Cp(f) [17]: 260 nM
C[C@]12CCOC[C@@H]1[C@]1(COC(N)=N1)c1cc(-c3cncc(Cl)c3)ccc1O2 (racemic)	0.048	5.8	0.082	18	120	220	76	34	60	
C[C@]12CCOC[C@@H]1[C@]1(COC(N)=N1)c1cc(-c3cncc(Cl)c3)c(F)cc1O2 (racemic)									65	
C[C@@]12COCC[C@H]1Oc1ccc(-c3cccnc3F)cc1[C@@]21COC(N)=N1 (racemic)										pKa [9]: 6.4
C[C@]12CCOC[C@@H]1[C@]1(COC(N)=N1)c1cc(-c3cc(F)cc(Cl)c3)ccc1O2	0.68	2.5	0.76	7.2	3.7	9.5	43	48	57	pKa [9]: 6.7
C[C@]12CCOC[C@@H]1[C@]1(COC(N)=N1)c1cc(-c3cccnc3F)c(F)cc1O2 (racemic)									84	
CN1C(=O)[C@]2(N=C1N)c1cc(-c3cccc(OC(F)F)c3)c(F)cc1O[C@H]1CCOC[C@@H]12 (racemic)									21	
C[C@]12CCOC[C@@H]1[C@]1(COC(N)=N1)c1cc(-c3cccnc3F)ccc1O2 (racemic)									61	

The next lines start with results.

Kp uu at 4 h [1]	Drug uptake(free) (Brain [2]) [nM]	Kp uu at 1 h [3]	Drug uptake(free) (Brain [4]) [nM]	Cp(f) (Plasma [5]) [nM]	Cp(f) (Plasma [6]) [nM]	bioavailability [7] [%]	CLH (Mus musculus) [mL/min/kg]	CLhep predicted at 1 µM [8] [mL/min/kg]	Compound	further results
0.025	4.3	0.014	3	170	210	103	35	17	CN1C(=O)[C@]2(N=C1N)c1cc(-c3cccc(C#N)c3)ccc1O[C@H]1CCOC[C@@H]12 (racemic)	
< 0.012	< 0.75	0.027	7.1	63	260	75	72	51	C[C@H]1OCC[C@H]2Oc3ccc(-c4cccnc4F)cc3[C@]3(N=C(N)N(C)C3=O)[C@H]12 (racemic)	
< 0.14	< 2.3	0.028	4.4	17	160	38	140	45	CN1C(=O)[C@]2(N=C1N)c1cc(-c3cncc(F)c3)ccc1O[C@H]1CCOC[C@@H]12 (racemic)	
< 0.11	< 0.8	0.038	1	7.5	26	19	110	54	CN1C(=O)[C@]2(N=C1N)c1cc(-c3cncc(Cl)c3)ccc1O[C@H]1CCOC[C@@H]12 (racemic)	
								40	CN1C(=O)[C@]2(N=C1N)c1cc(-c3cccnc3F)c(F)cc1O[C@H]1CCOC[C@@H]12 (racemic)	
0.15	3.7	0.036	1.9	25	53	15	51	55	CN1C(=O)[C@]2(N=C1N)c1cc(-c3cccnc3F)ccc1O[C@H]1CCOC[C@@]12C (racemic)	
	8.4		11	75	320		70	46	CN1C(=O)[C@]2(N=C1N)c1cc(-c3cccnc3F)ccc1O[C@H]1CCOC[C@@H]12 (racemic)	K(p,uu,brain) ([1]; mouse, 4 h): 0.11; K(p,uu,brain) ([3]; mouse, 1 h): 0.034
0.029	0.49	0.032	0.28	17	8.7	67	22	32	CN1C(=O)[C@]2(N=C1N)c1cc(-c3cc(F)cc(Cl)c3)ccc1O[C@H]1CCOC[C@@H]12 (racemic)	

— ChEMBL document CHEMBL3124885, “Discovery of 7-tetrahydropyran-2-yl chromans: β-site amyloid precursor protein cleaving enzyme 1 (BACE1) inhibitors that reduce amyloid β-protein (Aβ) in the central nervous system” (J Med Chem, 2014)
